Active and inactive are the calls of the source. The rule behind the calls is not given here.

Test [1] addresses T1, Mineralocorticoid receptor (Rattus norvegicus) (UniProt P22199).
T1 sequence (whole entry): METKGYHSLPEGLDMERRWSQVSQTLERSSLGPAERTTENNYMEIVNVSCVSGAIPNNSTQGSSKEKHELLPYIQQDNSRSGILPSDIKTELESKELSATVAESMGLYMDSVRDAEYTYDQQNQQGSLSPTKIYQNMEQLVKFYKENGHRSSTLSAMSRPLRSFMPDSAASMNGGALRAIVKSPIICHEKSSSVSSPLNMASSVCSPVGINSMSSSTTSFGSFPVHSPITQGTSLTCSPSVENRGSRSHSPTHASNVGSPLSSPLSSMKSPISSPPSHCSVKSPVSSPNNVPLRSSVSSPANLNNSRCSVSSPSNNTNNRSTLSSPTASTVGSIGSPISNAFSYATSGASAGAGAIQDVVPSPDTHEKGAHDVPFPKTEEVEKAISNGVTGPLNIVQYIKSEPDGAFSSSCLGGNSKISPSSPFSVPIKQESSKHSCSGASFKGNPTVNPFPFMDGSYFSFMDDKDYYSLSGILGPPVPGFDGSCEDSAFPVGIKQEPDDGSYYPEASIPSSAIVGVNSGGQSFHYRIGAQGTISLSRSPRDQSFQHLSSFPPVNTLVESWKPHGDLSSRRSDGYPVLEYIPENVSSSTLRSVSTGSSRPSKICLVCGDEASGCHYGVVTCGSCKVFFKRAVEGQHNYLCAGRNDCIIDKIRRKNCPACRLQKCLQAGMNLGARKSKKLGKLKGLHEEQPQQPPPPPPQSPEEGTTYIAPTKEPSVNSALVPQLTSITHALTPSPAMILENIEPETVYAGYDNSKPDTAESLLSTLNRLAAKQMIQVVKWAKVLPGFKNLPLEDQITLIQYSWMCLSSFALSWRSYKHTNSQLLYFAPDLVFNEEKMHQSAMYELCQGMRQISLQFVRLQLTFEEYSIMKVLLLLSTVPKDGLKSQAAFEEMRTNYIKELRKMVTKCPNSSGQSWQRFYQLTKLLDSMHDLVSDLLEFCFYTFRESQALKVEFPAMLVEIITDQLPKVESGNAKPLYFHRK
The test can be described thus: (§1) Relative anti-mineralocorticoid potency compared to Spironolactone after oral administration. It is filed as functional, organism-based. Put shortly: (§2)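 Male rats were bilaterally adrenalectomized (bioassay modified from Kagawa). Ald (1 µg/kg) was given sc, immediately followed by test compound in sesame oil sc or orally. Urine was collected from 2 to 6 h after steroid. Potency came from the urinary Na/K ratio of sample versus control, with 95% confidence limits.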

Test [2] has as its target T1, Mineralocorticoid receptor (Rattus norvegicus). The test can be described thus: Relative binding affinity against mineralocorticoid receptor determined in rat renal cytosol using [3]Ald as ligand. Put shortly: (§3)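 Renal cytosol came from male Sprague-Dawley rats (4-8 weeks) adrenalectomized bilaterally 1 or 2 days earlier. It was incubated with various competitor concentrations and about 1 nM [3H]Ald for 42-48 h at 0 °C or 100-120 min at 25 °C. Bound and free steroid were separated by DCC.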

For test [3] the target is unchanged. Put plainly: Antagonist activity against Mineralocorticoid receptor after oral administration in Male Sprague Dawley rats; (+) =positive. To be noted: filed as antagonist. The test is classed as functional, organism-based. Put shortly:
as §2

The target is the same in test [4]. The test can be described thus: Antagonist activity against Mineralocorticoid receptor after po administration in Male Sprague Dawley rats; (-) = negative. The test is classed as functional, organism-based. Put shortly: as §2
For test [5], the target named is T2, Androgen receptor (Rattus norvegicus) (UniProt P15207).
T2 sequence (whole entry): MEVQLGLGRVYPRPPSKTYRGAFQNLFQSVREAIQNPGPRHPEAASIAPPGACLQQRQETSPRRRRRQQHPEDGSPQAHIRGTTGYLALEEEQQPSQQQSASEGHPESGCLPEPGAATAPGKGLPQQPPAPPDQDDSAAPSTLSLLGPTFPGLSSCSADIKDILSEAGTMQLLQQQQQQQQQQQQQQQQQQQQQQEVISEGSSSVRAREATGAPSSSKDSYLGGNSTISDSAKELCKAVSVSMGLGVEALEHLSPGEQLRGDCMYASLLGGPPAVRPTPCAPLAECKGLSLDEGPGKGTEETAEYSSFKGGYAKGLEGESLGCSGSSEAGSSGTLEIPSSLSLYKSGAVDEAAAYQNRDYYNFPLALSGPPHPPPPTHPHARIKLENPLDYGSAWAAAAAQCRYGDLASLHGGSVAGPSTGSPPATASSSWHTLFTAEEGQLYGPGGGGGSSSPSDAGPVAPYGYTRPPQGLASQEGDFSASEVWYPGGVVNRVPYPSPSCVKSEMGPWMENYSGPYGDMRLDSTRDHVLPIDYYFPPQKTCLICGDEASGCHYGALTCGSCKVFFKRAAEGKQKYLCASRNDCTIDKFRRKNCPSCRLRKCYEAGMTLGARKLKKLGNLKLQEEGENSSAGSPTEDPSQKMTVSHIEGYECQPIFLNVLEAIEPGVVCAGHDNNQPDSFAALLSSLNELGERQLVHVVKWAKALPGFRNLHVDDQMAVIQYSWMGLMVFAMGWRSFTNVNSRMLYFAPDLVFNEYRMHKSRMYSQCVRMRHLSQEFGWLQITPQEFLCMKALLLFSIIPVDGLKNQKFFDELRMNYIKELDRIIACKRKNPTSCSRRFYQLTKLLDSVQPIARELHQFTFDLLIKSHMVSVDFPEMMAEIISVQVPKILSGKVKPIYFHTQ
Put plainly: Relative anti-androgenic activity as suppressive effect on weight increase of seminal vesicle in castrated immature rats given testosterone propionate (95% confidence limit). The test is classed as functional. Put shortly: (§4)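 Male Sprague-Dawley rats (3 weeks old) were castrated 3 days earlier. […] Suppression of accessory sex organ weight gain gave relative antiandrogenic activity.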

For the next test, the species on record is Rattus norvegicus. The test can be described thus: Displacement of [3H]promegestone from progestin receptor of rat uterine cytosol at 0 degree Centigrade. Put shortly:
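Uteri from estradiol-primed rats supplied the cytosol. It was incubated with various competitor concentrations and about 1 nM [3H]promegestone for 16-20 h at 0 °C. Bound and free steroid were separated by DCC. RBA (progesterone = 100%) = 100 × ratio of the 50%-inhibition concentrations of standard and competitor.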

The target of test [6] is T1, Mineralocorticoid receptor (Rattus norvegicus). Put plainly: Relative binding affinity to the rat mineralocorticoid receptor determined in rat renal cytosol using [3]Ald as ligand. Put shortly:
as §3

Test [7] has the same target. Put plainly: Antagonist activity against Mineralocorticoid receptor after subcutaneous administration in Male Sprague Dawley rats; (+) =positive. Conditions: filed as antagonist. It is filed as functional, organism-based. Put shortly: as §2
For test [8], the target named is T2, Androgen receptor (Rattus norvegicus). The test can be described thus: Relative anti-androgenic activity as suppressive effect on weight increase of ventral prostate in castrated immature rats given testosterone propionate (95% confidence limit). It is filed as functional. Conditions: Prostate gland. Put shortly: as §4
Test [9] deals with T1, Mineralocorticoid receptor (Rattus norvegicus). The description is as §1. The test is classed as functional, organism-based. Put shortly:
as §2
This is another data set of the same source.

The target of test [10] is T3, Progesterone receptor (Rattus norvegicus) (UniProt Q63449).
T3 sequence (whole entry): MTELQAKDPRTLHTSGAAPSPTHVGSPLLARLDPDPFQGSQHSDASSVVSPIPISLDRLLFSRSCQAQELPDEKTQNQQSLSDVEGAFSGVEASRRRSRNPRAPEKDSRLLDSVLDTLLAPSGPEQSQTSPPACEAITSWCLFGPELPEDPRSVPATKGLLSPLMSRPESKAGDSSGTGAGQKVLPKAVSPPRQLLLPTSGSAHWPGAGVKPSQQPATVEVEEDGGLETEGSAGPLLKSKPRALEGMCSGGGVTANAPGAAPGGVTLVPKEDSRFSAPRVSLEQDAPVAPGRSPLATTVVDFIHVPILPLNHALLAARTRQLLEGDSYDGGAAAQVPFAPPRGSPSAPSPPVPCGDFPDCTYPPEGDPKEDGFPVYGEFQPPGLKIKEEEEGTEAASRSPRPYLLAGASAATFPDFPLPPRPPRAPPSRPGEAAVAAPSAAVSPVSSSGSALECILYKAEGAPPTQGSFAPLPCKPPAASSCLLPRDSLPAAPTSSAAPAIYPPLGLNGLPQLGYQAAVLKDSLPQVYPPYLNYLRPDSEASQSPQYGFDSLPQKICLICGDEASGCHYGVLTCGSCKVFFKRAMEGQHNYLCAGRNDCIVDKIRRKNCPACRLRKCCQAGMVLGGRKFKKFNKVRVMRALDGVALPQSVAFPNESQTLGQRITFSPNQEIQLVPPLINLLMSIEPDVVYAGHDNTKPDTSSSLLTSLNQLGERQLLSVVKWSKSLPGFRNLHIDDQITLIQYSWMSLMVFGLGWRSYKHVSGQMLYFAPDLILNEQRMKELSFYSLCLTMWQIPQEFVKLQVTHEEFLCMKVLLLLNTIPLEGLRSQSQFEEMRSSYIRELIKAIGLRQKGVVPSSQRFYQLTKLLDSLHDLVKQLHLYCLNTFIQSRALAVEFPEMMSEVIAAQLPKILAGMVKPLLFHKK
The test can be described thus: Relative binding affinity against progesterone receptor determined in rat […] cytosol using [3H]DHT as ligand.

The target of test [11] is T1, Mineralocorticoid receptor (Rattus norvegicus). The test can be described thus: Relative potency compared to Aldosterone;Range 4.3-23. It is filed as functional.
Test [12] shares this target. Put plainly: Antagonist activity against Mineralocorticoid receptor was determined after subcutaneous administration in Male Sprague Dawley rats. The test is classed as functional, organism-based. Put shortly: as §2
The target is the same in test [13]. The test can be described thus: Antagonist activity against Mineralocorticoid receptor after po administration in Male Sprague Dawley rats; (+) =positive. It is filed as functional, organism-based. To be noted: filed as antagonist. Put shortly: as §2
Test [14] shares this target. The test can be described thus: Antagonist activity against Mineralocorticoid receptor after oral administration in Male Sprague Dawley rats; (-) = negative. It is filed as functional, organism-based. Put shortly:
as §2

Test [15] has the same target. The test can be described thus: Agonist activity against Mineralocorticoid receptor was determined after subcutaneous administration in Male Sprague Dawley rats; (+) =positive. It is filed as functional, organism-based. To be noted: filed as agonist.
The target is the same in test [16]. Put plainly: Relative potency compared to Aldosterone; Range is 177-1340. The test is classed as functional.
For test [17] the target is unchanged. Put plainly: In vivo relative Mineralocorticoid activity in Male Sprague-Dawley rats. It is filed as functional, organism-based.
Test [18] shares this target. The test can be described thus: Relative potency against mineralocorticoid receptor. The test is classed as functional. Put shortly: as §2
Test [19] shares this target. The test can be described thus: Relative potency compared to Aldosterone;Range is 1.2-1.6. It is filed as functional.
Test [20] has the same target. Put plainly: Agonist activity against Mineralocorticoid receptor after subcutaneous administration in Male Sprague Dawley rats; (-) = negative. The test is classed as functional, organism-based.

In the case of `CC12C=CC(=O)C=C1C=CC1C2C=CC2(C)C1CC[C@@]21CCC(=O)O1` (stereo partly drawn), the Relative potency in test [1] turned out to be 2.08; in test [9], 0.93. Also, the results for the RBA (in test [2]; in the test filed under Rattus norvegicus; in test [6]) were 22%, 1.6% and 20%, respectively. Besides, the Activity entry in [3] is “Antagonist”; in test [5], 0.14; in [7], “Antagonist”; in test [8] it was 0.42. In [4], the result was inactive.

For `CC(=O)S[C@@H]1CC2=CC(=O)C=CC2(C)C2C=CC3(C)C(C4CC4[C@@]34CCC(=O)O4)C21` (stereo partly drawn), the RBA in [10] is 23%; in [2], 91%; in [6] it was 350%. For the same molecule, the Relative potency in [11] turned out to be 4.3. For the same molecule, the outcome in test [12] and in test [14] was inactive. Besides, in test [13], the Activity entry was “Antagonist”.

On to `CC12CCC(=O)C=C1CCC1C2C=CC2(C)C1CC[C@@]21CCC(=O)O1` (stereo partly drawn), for which the RBA in test [2] was 570%; in the test filed under Rattus norvegicus it was 53%; in test [6], 440%. In test [15], the Activity entry is “Agonist”. The result in [12] was inactive. Moreover, the Relative potency in test [16] came to 177.

With `C[C@]12CCC(=O)C=C1CC[C@@H]1[C@@H]2[C@@H](O)C[C@]2(C=O)[C@@H](C(=O)CO)CC[C@@H]12`, in [17], the Relative activity turned out to be 30. This molecule also displayed a Relative potency in test [18] of 1.

`CC12C=CC(=O)C=C1C1CC1C1C2C=CC2(C)C1C1CC1[C@@]21CCC(=O)O1` (stereo partly drawn): the RBA in [10] was found to be 150%; in [2], 250%; in [6], 480%. The outcome in test [12] and in test [14] was inactive. Moreover, the Activity result in [13] is “Antagonist”. In test [19], this molecule yielded a Relative potency of 1.2.

Turning to `CC12CCC(=O)C=C1[C@H]1C[C@H]1C1C2C=CC2(C)C1CC[C@@]21CCC(=O)O1` (stereo partly drawn), the Relative potency in test [1] came to 1.48. Moreover, the RBA in test [10] was 6.7%; in test [2] it was 88%; in test [6], 110%. For the same molecule, in [20], the result was inactive. The Activity entry in test [7] was “Antagonist”.

The values above are taken from ChEMBL document CHEMBL1123888, “Aldosterone antagonists. 2. Synthesis and biological activities of 11,12-dehydropregnane derivatives” (J Med Chem, 1987).
